# Rev-RRE block: disrupts HIV-1 Rev binding to RRE RNA. AID 704. 0.79% of 97,000 active. inhibition, % at 8 µM. P05866. Rev peptide-RRE RNA binding, FRET;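 active means inhibition above the screen-wide mean plus 3 SD, cut at about 35% in these data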;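 further: 0% = median DMSO wells and 100% = median Neomycin B control wells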
#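 Test system – labelled RRE RNA duplex and labelled Rev peptide · Signal – fluorescein-to-Cy5 FRET, 480 nm excitation · Evaluation – % inhibition of FRET ratio versus controls · Benchmarks – DMSO low control, neomycin B high control · Incubation – 5 min RNA-compound premix plus 15 min binding step, 25 °C · Medium – HEPES pH 7.5 salt buffer with EDTA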
# Mac1 fbg inh: CD11b/CD18-fibrinogen binding inhibition; P05107+P11215; K562 CD11b/CD18 adhesion to fibrinogen, ATPlite luminescence; Mn2+ added to activate the integrin; inhibition, % at 10 µM; 0.54% of 93,000 active;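 active means primary inhibition of 50% or more at 10 µM, then 40% or more on retest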
# sEH inh: inhibitors of human soluble epoxide hydrolase | P34913 | recombinant human sEH enzymatic activity assay | inhibition, % at 2 µM | 0.34% of 91,000 active | AID 707; in the data active means inhibition above about 80%
# sEH act: increases human soluble epoxide hydrolase activity; P34913; purified human sEH enzymatic activity, activator screen; activation, % at 2 µM; 0.04% of 91,000 active; AID 717; in the data active means activation above about 37%
# Smad3 FoxH1 inh: Smad3 (human) transcription factor binding inhibition; 0.29% of 88,000 active; inhibition, % at 25 µM; TR-FRET Smad3/Dy647-FoxH1 peptide binding, europium anti-His;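 active means compounds that reduce the energy-transfer binding signal between the protein and its labelled peptide by more than half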;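 further: 0% = Smad3 plus labelled peptide maximal FRET and 100% = peptide-only background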
# Target sequence (P84022 whole entry, looked up): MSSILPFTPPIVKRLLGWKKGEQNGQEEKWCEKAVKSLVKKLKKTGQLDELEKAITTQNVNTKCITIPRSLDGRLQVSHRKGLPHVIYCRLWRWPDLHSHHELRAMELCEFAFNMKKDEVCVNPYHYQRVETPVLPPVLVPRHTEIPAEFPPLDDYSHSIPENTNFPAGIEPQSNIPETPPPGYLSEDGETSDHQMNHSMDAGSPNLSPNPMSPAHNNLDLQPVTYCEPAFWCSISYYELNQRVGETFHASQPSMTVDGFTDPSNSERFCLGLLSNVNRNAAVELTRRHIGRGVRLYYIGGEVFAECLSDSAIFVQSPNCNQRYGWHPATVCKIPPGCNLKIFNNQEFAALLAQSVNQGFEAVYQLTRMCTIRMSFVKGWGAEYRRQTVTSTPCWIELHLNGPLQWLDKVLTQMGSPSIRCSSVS
# CD11b adhes enh: enhancers of human CD11b/CD18 binding to fibrinogen; AID 1499; activation, % at 10 µM; P05107+P11215; 0.07% of 93,000 active; K562 CD11b/CD18 adhesion to fibrinogen, ATPlite luminescence;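 active means 10 µM primary screen giving 50% or more activity, confirmed by 40% or more on retest at that dose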
# The depositor's hits bear a star; . = not tested or not shown; [ ] = dose if it differs, or a comment. An excerpt weighted towards active compounds, which were near 1.6% of everything screened.
SMILES,Rev-RRE block,Mac1 fbg inh,sEH inh,sEH act,Smad3 FoxH1 inh,CD11b adhes enh
CC1=CC(C)(C)N(S(=O)(=O)c2ccc(C)cc2)c2ccc(C)cc21,18,76*,-5,2,-1,-5
CCCNc1c(F)c(F)c2c(C)c3ccccc3nc2c1F,121*[fluorescence artefact?],.,-5,6,.,.
Cc1cc(O)c(C(C)C)cc1CN1CCCCC1,.,.,.,.,18,.
O[C@@H](c1cc(C(F)(F)F)nc2c(Cl)cc(Cl)cc12)[C@@H]1CCCCN1,.,.,.,.,12,.
O=C1c2cccc3c(O)ccc(c23)C(=O)N1Cc1ccccc1,131*[fluorescence artefact?],66*,-7,9,.,-3
O=C1c2ccccc2-c2cccc(NS(=O)(=O)c3ccc(C(F)(F)F)cc3)c21,100*[fluorescence artefact?],104,-1,3,.,-12
c1cncc(-c2nc(NCC3COc4ccccc4O3)c3ccccc3n2)c1 (configuration not stated),16,-22,4,-6,-6,-3
Cc1ccc2nc(/C(C#N)=C\c3cc(C)n(-c4cccc([N+](=O)[O-])c4)c3C)[nH]c2c1,12,-10,5,-5,-9,-4
c1nc(N2CCOCC2)c2c3c(sc2n1)CCCC3,3,-7,12,-10,-9,-3
CCCc1nnc(NC(=O)CCC(=O)N2CCN(C3c4ccccc4-c4ccccc43)CC2)s1,.,0,.,.,.,1
CCOC(=O)C(C(=O)OCC)c1cc(Br)c2noc3c2c1C(=O)c1ccccc1-3,58*,7,5,-4,.,-4
COc1cc(N2CCCC2)c(OC)cc1/C=C(/C#N)c1ccc(F)cc1,95*[fluorescence artefact?],.,9,-4,-19,.
CN(C)C(=O)c1ccc2c(c1[N+](=O)[O-])C(=O)c1ccccc1C2=O,.,-11,.,.,.,-4
O=[N+]([O-])c1cc(Cc2cc([N+](=O)[O-])c3cccnc3c2O)c(O)c2ncccc12,.,.,.,.,99*,.
O=C(Nc1nc2ccccc2s1)c1cc2c(s1)-c1ccccc1OC2,13,0,-24,23,-26,52
Cc1ccc(S(=O)(=O)C(C#N)c2nc3ccccc3nc2N2CCCC2)cc1 (configuration not stated),77*,25,0,0,17,-1
O=C(O)CC(CC(=O)O)C(=O)O,.,.,.,.,2,.
COC(=O)c1c(=O)n(O)c2ccc(OC)cc2[n+]1[O-],41*,-2,5,-6,-1,-3
Cc1ccc(Nc2n[nH]c(C)c2[N+](=O)[O-])cc1C,.,0,.,.,.,8
Cc1ccccc1CN1C2=NCCN2C(=O)C2=C1CCN(Cc1ccccc1)C2,.,.,.,.,7,.
Cc1ccnc(NS(=O)(=O)c2ccc(N=[N+]=[N-])cc2)n1,.,.,.,.,-5,.
Clc1ccc(-c2nc3nc4ccccc4nc3n2Cc2ccco2)cc1,0,-7,-4,2,1,5
CCCC1=NN(C(=O)Cc2ccc(OC)cc2)C(O)(C(F)(F)F)C1 (configuration not stated),.,5,.,.,.,-3
COc1ccccc1CN=Cc1[nH]c2ccc(Br)c(Cl)c2c1O,87*[fluorescence artefact?],-10,-7,8,11,-1
O=C(Nc1ccc(Cl)c(Cl)c1)N1CCSCC1,0,.,82*,-82,19,.
SMILES,Rev-RRE block,Mac1 fbg inh,sEH inh,sEH act,Smad3 FoxH1 inh,CD11b adhes enh
N#Cc1c(C(F)(F)F)cc(-c2ccccc2Cl)[nH]c1=O,8,62*,.,.,.,-2
COC(=O)\C(C(C)=O)=C(/C=C/C=C/C=C/N(C)C)N(C)C,82*,.,.,.,26,.
O=C1C(Cl)=C(Sc2nnc3c4ccccc4c4ccccc4c3n2)C(=O)c2ccccc21,.,.,.,.,5,.
CCOC(=O)C1=C(C)N=c2s/c(=C\c3cccn3C)c(=O)n2C1c1cccc(OC)c1OC (configuration not stated),88*[fluorescence artefact?],-4,-1,3,-5,32
O=C(COC(=O)COc1ccccc1[N+](=O)[O-])Nc1ccc(S(=O)(=O)N2CCCCC2)cc1,11,50*,31,-32,.,-2
CSc1ccccc1NC(=O)COc1ccc(Cl)cc1Cl,.,-10,.,.,.,5

# Bioassay records as filed in PubChem BioAssay.
